Data from paper PMC5350499 (International Journal for Parasitology: Drugs and Drug …, 2017).
Converted amounts (≈) assume the structure as drawn. Like-named read-outs stand apart in the source and are kept apart here.

Assays:
P. falciparum Dd2 [1] = assay: Stage specificity, YOYO-1 flow cytometry of synchronized cultures; format: cell-based, Plasmodium falciparum; details: treated at ring stage (6 hpi), 5× EC50; monitored every 12 h
Summary of the method: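 Aliquots taken every 12 h over 48 h. Samples fixed in 0.04% glutaraldehyde/PBS, permeabilized with 0.25% Triton X-100, RNase-treated and stained with YOYO-1. Flow cytometry at 488 nm excitation with a 530/30 filter; DNA content plotted against cell count.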

[2] = system: P. falciparum HB3 (chloroquine-sensitive); assay: Image-based merozoite egress and invasion assay; format: cell-based, Plasmodium falciparum; details: for effect on merozoite egress and invasion: exposed at 42 hpi (schizont stage) for 24 h, 10 μM per method; for parasite phenotype in sample micrographs: 1 μM at 42 hpi for 24 h (Fig. 4 legend)
Summary of the method: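 Sorbitol-synchronized HB3 at 1.5% hematocrit and 5% parasitemia, exposed at 42 hpi for 24 h alongside GlcNAc, E-64 and artemisinin references. Stained with WGA-Alexa Fluor 488 and Mitotracker Red CMXRos (1 nM each, 37 °C, 20 min), then fixed in 4% paraformaldehyde with DAPI. Five fields per well imaged at 405/488/635 nm (40× objective) with automated detection of parasitized erythrocytes.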

P. falciparum = assay: Parasitemia after treatment at late schizont/segmenter stage; format: cell-based, Plasmodium falciparum; details: 5× EC50, 24 h; compared to control cultures
Microsomal stability = format: in vitro ADME; details: mouse, liver microsomes
[3] = system: HepG2 human hepatocyte cells; assay: MTS cytotoxicity assay; format: cell-based; details: for EC50: Homo sapiens
Summary of the method: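 HepG2 seeded at 2500 cells/well in 384-well plates with compound dilutions, 48 h at 37 °C, 5% CO2. MTS reagent added for a further 3 h; absorbance read at 490 nm. EC50 from 3 independent experiments, each in triplicate (±SD).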

[4] = system: P. berghei ANKA expressing luciferase; assay: Elimination of existing infection, luciferase IVIS imaging; format: in vivo, Plasmodium berghei in Swiss Webster mice; details: 100 mg/kg once daily oral, started 72 h post-infection; Swiss Webster mice
Summary of the method: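 Swiss Webster mice infected with 10^4 luciferase-expressing P. berghei ANKA on day 0 and grouped at 72 h (n = 5/group). Oral gavage once daily for 5 days: test compound 100 mg/kg, chloroquine 40 mg/kg, or vehicle (2% methylcellulose, 0.5% Tween80). On day 7, D-luciferin 150 mg/kg injected; signal detected and quantified by IVIS.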

[5] = system: P. falciparum Dd2 (chloroquine-resistant); assay: SYBR green I-based parasite viability assay, Dd2 strain; format: cell-based, Plasmodium falciparum; details: for EC50: Plasmodium falciparum, DD2, 72 h
Summary of the method: (§1)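 Parasites grown in human A+ erythrocytes in RPMI 1640 (25 mM HEPES pH 7.4, 26 mM NaHCO3, 2% dextrose, hypoxanthine, gentamycin, 0.5% Albumax II), 37 °C, 5% CO2. Compound DMSO dilutions (<0.125% DMSO) at 1% parasitemia, 2% hematocrit; chloroquine baseline. After 72 h: frozen at −80 °C, thawed, lysed with saponin/Triton/EDTA buffer containing 0.01% SYBR Green I, 30 min dark at 37 °C; fluorescence read at 485/530 nm. EC50 from 3 experiments × 3 replicates (±SD).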

[6] = Aqueous solubility at pH 7.4, UV-visible absorption based method; format: physicochemical; details: aqueous solution at pH 7.4, pH 7.4, aqueous buffer
P. falciparum Dd2 [7] = assay: Stage specificity, Giemsa-stained thin smears of synchronized cultures; format: cell-based, Plasmodium falciparum
P. berghei ANKA = assay: Peters' four-day test, murine malaria model; format: in vivo, Plasmodium berghei in balb/c mice; details: 100 mg/kg twice daily oral
[8] = system: P. falciparum 3D7 (chloroquine-sensitive); assay: SYBR green I-based parasite viability assay, 3D7 strain; format: cell-based; details: Plasmodium falciparum, 3D7, 72 h
Summary of the method: as §1

β-hematin formation = assay: β-Hematin formation assay; format: biochemical; details: 100 μM; for %Inhibition of β-hematin formation: average of two separate experiments
Summary of the method: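 Compound added with water, acetone and Nonidet P-40, then hematin-DMSO suspension; incubated 6 h at 37 °C with shaking. β-Hematin measured by pyridine ferrochrome method: 5% v/v final pyridine (from water/20% acetone/HEPES/50% pyridine solution), 10 min under the same conditions, absorbance at 405 nm. Chloroquine and 8-hydroxyquinoline run as references.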

[9] = HepG2, 48 h, read-out: HepG2 EC50

## C[C@@H]1CC[C@H]2[C@@H](C)C(=O)O[C@@H]3O[C@@]4(C)CC[C@@H]1[C@]32OO4 [artemisinin, reference compound]
P. falciparum Dd2 [1]
  intraerythrocytic maturation by flow cytometry: maturation is blocked
[2]
  effect on merozoite egress and invasion: no effect on invasion
P. falciparum
  culture parasitemia after exposure at 42 hpi: does not cause similar marked reduction

## CCN(CC)CCCC(C)Nc1cc(/C=C/c2ccc([N+](=O)[O-])cc2)nc2ccc(OC)cc12 (stereo not shown) [UCF 501, 4-Nitro styrylquinoline (NSQ)]
Microsomal stability
  remaining at 1 h: 47.8%
Microsomal stability; Microsomal stability t1/2, mouse liver microsomes
  half-life: 56.2 min
[3]; HepG2 EC50 versus Dd2 EC50
  selectivity: 192
[3]; HepG2, 48 h, read-out: EC50 HepG2
  EC50: 12920 ± 70 nM
[3]; HepG2, read-out: EC50 in HepG2 cells
  EC50: 12900 nM
[4]
  luciferase expressing parasite burden, delayed treatment: almost cleared
[5]; read-out: EC50 Dd2
  EC50: 67 ± 8 nM
P. falciparum Dd2 [1]
  intraerythrocytic maturation by flow cytometry: maturation is blocked
[6]
  solubility: 290 µg/mL (≈ 626 µM)
[2]
  parasite phenotype in sample micrographs: accumulation of extracellular merozoites
  effect on merozoite egress and invasion: blocks invasion
P. falciparum Dd2 [7]; 5× EC50, compared to untreated controls
  ring-infected erythrocytes after exposure at 42 hpi: scarcely seen
P. falciparum Dd2 [7]; 5× EC50, treated at 42 hpi
  blocking merozoite egress: inactive
P. falciparum Dd2 [7]; after treatment, all stages of the intraerythrocytic lifecycle
  time to phenotypically observable developmental changes: ≤ 12 h
P. falciparum
  culture parasitemia after exposure at 42 hpi: significant reduction
P. berghei ANKA; 4 days, Balb/c mice, no infection up to day 30
  mice cured of malaria infection: 4/5
P. berghei ANKA; day 22
  parasitemia in the one animal not cured, day 22: 0.2%
P. berghei ANKA; day 27, euthanized
  parasitemia in the one animal not cured, day 27: 40%
[8]; read-out: EC50 3D7
  EC50: 119 ± 3 nM
β-hematin formation
  inhibition of β-hematin formation, in words: totally inactive
  %Inhibition of β-hematin formation: 0 ± 0.07%

## COc1ccc2nc(/C=C/c3ccc([N+](=O)[O-])cc3)cc(NCCCN3CCOCC3)c2c1 [Compound 17]
[3]; [9]
  EC50: 15700 ± 70 nM
[5]; read-out: Dd2 EC50
  EC50: 123 ± 50 nM
[8]; read-out: 3D7 EC50
  EC50: 193 ± 50 nM

## COC(=O)c1ccc(/C=C/c2cc(NCCCN3CCOCC3)c3cc(OC)ccc3n2)cc1 [Compound 16]
[3]; [9]
  EC50: 12800 ± 20 nM
[5]; read-out: Dd2 EC50
  EC50: 471 ± 80 nM
[8]; read-out: 3D7 EC50
  EC50: 322 ± 40 nM

## Oc1cccc2cccnc12 [8-Hydroxyquinoline]
β-hematin formation
  %Inhibition of β-hematin formation: 6 ± 0.42%

## CC(C)C[C@H](NC(=O)[C@H]1O[C@@H]1C(=O)O)C(=O)NCCCCN=C(N)N (relative stereo) [Compound E-64, L-trans-epoxysuccinyl-leucylamido-(4-guanidino)butane]
[2]
  effect on merozoite egress and invasion: completely blocks egress

## COc1ccc2nc(/C=C/c3ccc(F)cc3)cc(NCCCN(C)C)c2c1 [Compound 9]
[3]; [9]
  EC50: 12600 ± 10 nM
[5]; read-out: Dd2 EC50
  EC50: 137 ± 50 nM
[8]; read-out: 3D7 EC50
  EC50: 299 ± 40 nM

## COc1ccc2nc(/C=C/c3ccc(F)cc3)cc(NCCCN3CCOCC3)c2c1 [Compound 14]
[3]; [9]
  EC50: 13600 ± 50 nM
[5]; read-out: Dd2 EC50
  EC50: 208 ± 40 nM
[8]; read-out: 3D7 EC50
  EC50: 310 ± 20 nM

## COc1ccc2nc(/C=C/c3ccc(C(F)(F)F)cc3)cc(NCCCN(C)C)c2c1 [Compound 10]
[3]; [9]
  EC50: > 20000 nM
[5]; read-out: Dd2 EC50
  EC50: 726 ± 40 nM
[8]; read-out: 3D7 EC50
  EC50: 605 ± 40 nM

## CC(=O)N[C@@H]1[C@@H](O)[C@H](O)[C@@H](CO)O[C@H]1O [N-acetylglucosamine]
[2]
  parasite phenotype in sample micrographs: accumulation of extracellular merozoites
  effect on merozoite egress and invasion: blocks invasion

## COc1ccc2nc(/C=C/c3ccccc3)cc(NCCCN(C)C)c2c1 [Compound 8]
[3]; [9]
  EC50: 19900 ± 40 nM
[5]; read-out: Dd2 EC50
  EC50: 323 ± 40 nM
[8]; read-out: 3D7 EC50
  EC50: 302 ± 10 nM

## COc1ccc2nc(/C=C/c3ccc([N+](=O)[O-])cc3)cc(NCCCN(C)C)c2c1 [Compound 12]
[3]; [9]
  EC50: 15300 ± 50 nM
[5]; read-out: Dd2 EC50
  EC50: 57 ± 30 nM
[8]; read-out: 3D7 EC50
  EC50: 197 ± 20 nM

## COc1ccc2nc(/C=C/c3ccc(C(F)(F)F)cc3)cc(NCCCN3CCOCC3)c2c1 [Compound 15]
[3]; [9]
  EC50: > 20000 nM
[5]; read-out: Dd2 EC50
  EC50: 735 ± 60 nM
[8]; read-out: 3D7 EC50
  EC50: 599 ± 30 nM

## COc1ccc2nc(/C=C/c3ccccc3)cc(NCCCN3CCOCC3)c2c1 [Compound 13]
[3]; [9]
  EC50: 18000 ± 40 nM
[5]; read-out: Dd2 EC50
  EC50: 303 ± 40 nM
[8]; read-out: 3D7 EC50
  EC50: 373 ± 30 nM

## CCN(CC)CCCC(C)Nc1ccnc2cc(Cl)ccc12 (stereo not shown) [Chloroquine, reference compound]
[3]; [9]
  EC50: > 20000 nM
[5]; Dd2 versus 3D7
  EC50 fold higher in Dd2 compared to 3D7: 15 fold
[5]; read-out: Dd2 EC50
  EC50: 172 nM
[8]; read-out: 3D7 EC50
  EC50: 11 ± 2 nM
β-hematin formation
  inhibition of β-hematin formation, in words: complete inhibition
  %Inhibition of β-hematin formation: 100 ± 1.78%

## COC(=O)c1ccc(/C=C/c2cc(NCCCN(C)C)c3cc(OC)ccc3n2)cc1 [Compound 11]
[3]; [9]
  EC50: 14900 ± 30 nM
[5]; read-out: Dd2 EC50
  EC50: 138 ± 60 nM
[8]; read-out: 3D7 EC50
  EC50: 294 ± 60 nM
